From PubChem
PMI activator = phosphomannose isomerase (human) activation; P34949; purified human PMI, coupled resazurin fluorescence, 20 min; active compounds read high; 1 = vehicle control, 0 substrate-free wells; activation factor at 20 µM; hit rate 0.005% among 190,000;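 active = activation factor of 2 or more at 20 µM, relative to plate controls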
PMI act hi M6P = PMI (human) activation, high substrate. activation factor at 20 µM. AID 1216. coupled PMI enzyme assay, resazurin fluorescence, 20 min; active compounds read high; 1 = untreated enzyme, 0 = substrate-free blank. hit rate 0.34% among 190,000;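 active = activation factor of 2 or more at 20 µM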
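assay system = human phosphomannose isomerase with PGI, G6PDH, diaphorase coupling enzymes | quantity = 15 ng/mL PMI | incubation = enzyme reaction with compound 20 min at room temperature | medium = HEPES pH 7.4 buffer with MgCl2 and Tween-20 | compound dosing = one concentration, 20 µM, in 1% DMSO | measured by = Diaphorase-driven resazurin-to-resorufin fluorescence, excitation 544, emission 590 nm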
KCC2 mod = KCC2 (human) Cl- transport modulation. AID 1456. KCC2 cells, thallium flux FluoZin-2 fluorescence. B-score of Tl+ flux slope (higher = more flux/activation; lower = inhibition) at 10 µM. hit rate 2.2% among 190,000;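 active = thallium flux slope and its plate-corrected score both differing from the plate sample mean at a set confidence after two filtering rounds, in either direction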;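 also: slope of fluorescence scaled to starting intensity during 10 to 20 s after thallium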
ROMK mod = human ROMK K+ channel modulation, primary screen; B-score at 10 µM; hit rate 2% among 130,000; P48048; AID 1918; Tet-inducible ROMK, thallium flux fluorescence; actives lie on both sides;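 active = signal ratio slope over the read window, or its plate-corrected B-score, at least 3 SD from the plate mean, either direction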;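 also: B-score of the F/F0 ratio slope over 7 to 12 s after thallium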
ABCB1 inh = inhibitors of human ABCB1 transporter, ABCG2 counter-screen; inhibition, % at 6.6 µM; P08183; hit rate 0.067% among 190,000; CCRF-Adr cells, JC-1 efflux, flow cytometry; in the data active = inhibition above about 40%;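 also: 0% = vehicle and 100% = reference inhibitor; higher value means more JC-1 retained so stronger ABCB1 efflux block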
ABCG2 inh = blocks JC-1 efflux by human ABCG2 transporter; Q9UNQ0; IgMXP3 cells, flow cytometry; inhibition, % at 6.6 µM; hit rate 0.1% among 190,000; AID 1325;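 active = inhibition above 80%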;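 also: 0% = DMSO and 100% = nicardipine control wells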
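Times: 10 min at 25 °C | Test system: Two drug-resistant human cell lines, ABCG2 and ABCB1 | Quantity: 3 million cells/mL final, two lines in 1:1 ratio | Signal: Flow cytometry, 530 nm JC-1 signal | Dosing: Compound at 6.6 µM | Controls: Nicardipine and DMSO wells | Reagent: JC-1 as fluorescent efflux pump substrate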
Numbers without * were called inactive; . = no result shown; ! = not confirmed by another sample. The list is not random: actives were taken first. Their share in the collection is about 3.3%.

SMILES | PMI activator | PMI act hi M6P | KCC2 mod | ROMK mod | ABCB1 inh | ABCG2 inh
Cc1ccc(N2C(=O)NC(=O)C3(Cc4ccccc4N4CCN(c5ccccc5)CC43)C2=O)cc1 (stereo not given) | 1.6 | 2.2* | 0.694 | . | 1.1 | 4.7
CC1(C)OC(c2ccccc2)=C/C(=C/C=C2C(=O)NC(=S)NC2=O)O1 | 1.3 | 1.7 | -1.64 | . | 6.9 | 0.7
CC1=CC(=C2C(=O)NC(=S)NC2=O)C=C(C(F)(F)F)N1CCc1ccccc1 | 1.2 | 1.2 | 1.85 | -0.39 | 0.0 | 0.3
COc1cccc(C2(O)CCN(CC(=O)Nc3nc(C)cs3)CC2)c1 | 1.1 | 1 | -0.515 | 0.46 | -0.2 | -0.1
O=C1NC(=O)C(=Cc2ccccc2Oc2ccc(F)cc2)C(=O)N1 | 1.1 | 1.2 | -1.06 | 3.28* | -0.2 | -0.4
C=CCC1C(=O)NC(=S)NC1=O | 1.6 | 2* | 1.57 | -0.41 | -0.2 | -0.8
COc1ccc(CC2(CCc3ccncc3)C(=O)NC(=O)NC2=O)c(OC)c1 | 0.9 | 0.9 | 1 | 0.393 | 0.2 | 1.2
CC/C(=C\C=C\[C@@H]1C=C[C@@H]2CCC[C@H]2[C@@H]1C(=O)c1ccc[nH]1)[C@@H]1O[C@@H]([C@@H](C)C(=O)O)CC[C@@H]1C | 0.9 | 1 | 3.36* | . | -0.1 | 2.4
CN1C2CCC1CC(=NO)C2 | 1.1 | 1.1 | 1.27 | -0.385 | 0.1 | 2.6
Cc1cc(C(=O)CN2CCCC2)c(C)n1-c1ccc(F)cc1 | . | . | 0.203 | . | . | .
CN(C)c1ccc(C=C2C(=O)NC(=S)NC2=O)cc1[N+](=O)[O-] | 1.5 | 2.1* | -0.181 | -0.26 | 1.2 | 6.7
O=c1[nH]c(=S)n(C2CC2)c(O)c1/C=N/Nc1cccc2ccccc12 | 1.3 | 1.2 | 0.464 | . | -1.6 | -3.9
O=C(CN1CCCCC1)c1ccccc1Cl | 1.7 | 2* | 0.339 | . | 0.3 | -7.5
O=[N+]([O-])c1cc(-c2ccc([As](=O)(O)O)cc2)ccc1[As](=O)(O)O | . | . | 0.971 | . | . | .
CCOc1ccc(N2C(=O)/C(=C\c3cccs3)C(=O)NC2=S)cc1 | 1.6 | 2.2* | 0.984 | 0.542 | -1.2 | -2.6
O=C(CN1CCCCC1)c1cccc(Br)c1 | 1.5 | 1.4 | -0.677 | . | 0.4 | 7.0
O=C(CN1CCCCC1)c1ccccc1F | 1.6 | 2.3* | 1.17 | . | -0.2 | 16.3
CN[C@H]1C[C@H]2O[C@@](C)([C@H]1OC)n1c3ccccc3c3c4c(c5c6ccccc6n2c5c31)C(=O)NC4 | 0.8 | 0.7 | -2.42 | 20.6* | 2.3 | -1.4
Cn1cc(C(=O)N2CCCCC2)c2ccccc21 | 1.2 | 1.1 | 0.344 | -0.183 | 0.0 | 0.2
[N-]=[N+]=NC1C[C@H](n2ccc(=O)[nH]c2=O)O[C@@H]1CO (stereo not given in full) | 0.9 | 1 | 0.27 | . | -0.3 | -1.1
CCC(C)n1c(O)c(C=NCCc2ccccc2)c(=O)[nH]c1=S (stereo not given) | . | . | -0.183 | . | . | .
CCNc1cc(N2CCNCC2)ccc1[N+](=O)[O-] | 0.9 | 0.8 | -0.8 | -1.14 | 2.4 | 12.7
Cc1nc2cc(C(=O)N3CCC4(CC3)OCCO4)ccc2n1-c1ccc(Br)cc1 | 0.9 | 0.9 | . | -2.38* | 2.1 | 6.8
O=c1[nH]c(=S)n(C2CC2)c(O)c1/C=N/Nc1ccccc1 | 1.6 | 2* | 0.594 | . | -0.4 | -1.4
CC1CCN(c2cc(Br)c([N+](=O)[O-])cc2F)CC1 | . | . | 0.303 | . | . | .
SMILES | PMI activator | PMI act hi M6P | KCC2 mod | ROMK mod | ABCB1 inh | ABCG2 inh
O=C1NC(=O)N(Cc2ccc(F)cc2)C(=O)/C1=C\C=C\c1ccco1 | . | . | 2.01 | -1.22 | . | .
O=C1NC(=O)N(Cc2ccccc2)C(=O)/C1=C\c1ccco1 | 1.6 | 2.3* | 1.3 | 0.532 | -0.8 | -1.9
CCC(C)n1c(O)c(/C=N/Nc2ccccc2)c(=O)[nH]c1=S (stereo not given) | 1.7 | 2.7* | -0.555 | . | 0.0 | 0.0
O=C(N/N=C1/CN2CCC1CC2)c1cc2ccccc2cc1O | 0.7 | 0.9 | -0.605 | . | -0.3 | -1.6
Cc1cc2c(C(C)C)c(O)c(O)c(C=O)c2c(O)c1-c1c(C)cc2c(C(C)C)c(O)c(O)c(C=O)c2c1O | 0.7 | 0.5 | -7.15*! | . | -1.2 | -3.7
CN1/C(=C\C=C2C(=O)NC(=S)NC2=O)C(C)(C)c2ccccc21 | 1.1 | 1.1 | -4.63* | -3.57* | 0.9 | 1.4
